The record followed here is ChEMBL document CHEMBL1125333, “Predictive binding of beta-carboline inverse agonists and antagonists via the CoMFA/GOLPE approach” (J Med Chem, 1992).

Test [1] has as its target GABA-A receptor; anion channel. In words: In vitro binding affinity at benzodiazepine receptor of rat cerebral cortical membranes by [3H]diazepam displacement. In short, it runs like this: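 Rat cerebral cortex homogenised in 50 mM Tris-HCl pH 7.4, centrifuged at 20000g at 4 °C and washed three times. Membranes incubated with drug and 2 nM [3H]diazepam (final) for 120 min at 4 °C, then filtered and washed with ice-cold buffer. Nonspecific binding measured with 10 μM flunitrazepam (final). IC50 estimated from Hill plots.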

The species entered for a further test is Mus musculus. In words: Tested for convulsive activity in pentylenetetrazole injected mice. Type of test: functional.

Take `CC(C)COc1cc2c(cn1)[nH]c1ccccc12`: the IC50 (as a rule, the concentration at which inhibition is half-maximal) in test [1] came to 93 nM.

Turning to `CC(C)(C)COc1cc2c3ccccc3nc-2c[nH]1`, the IC50 in test [1] worked out at 104 nM.

`CC(C)(C)C(=O)c1cc2c3ccccc3nc-2c[nH]1` gave an IC50 in test [1] of 358 nM.

For `c1ccc(CNc2cc3c(cn2)[nH]c2ccccc23)cc1`, the IC50 in test [1] was above 1280 nM.

Consider `Nc1cc2c(cn1)[nH]c1ccccc12`, for which, in test [1], the half-maximal inhibitory concentration (IC50) is above 25000 nM.

`CCOC(=O)c1cc2c(cn1)[nH]c1ccccc12`: in the test filed under Mus musculus, the ED50 (in general, the midpoint of the dose-response relation) turned out to be 3.2 mg/kg.

`COc1cc2c(cn1)[nH]c1ccccc12` registered an ED50 in the test listed under Mus musculus of 6 mg/kg. Against the preceding molecule, the ED50 is about 1.9-fold higher.

On to `CCOc1cc2c(cn1)[nH]c1ccccc12`, for which the ED50 in the test listed under Mus musculus came out at 7 mg/kg.

With `CCC(C)Oc1cc2c3ccccc3nc-2c[nH]1` (configuration not stated), the IC50 in test [1] was 471 nM.

Consider `c1ccc(COc2cc3c4ccccc4nc-3c[nH]2)cc1`, for which the IC50 in test [1] is above 1000 nM.

On to `CC(C)CCOc1cc2c3ccccc3nc-2c[nH]1`, for which the IC50 in test [1] amounted to 535 nM.

`COC(=O)c1cc2c(cn1)[nH]c1ccccc12` [BETA-CCM]: in the test listed under Mus musculus, the ED50 amounted to 10 mg/kg.
